Paper PMC10203274 (Plant Communications, 2022)
Substitutions are numbered along the chain they refer to.

Experiments:
NbUGT72AY1 = biological target: T1, NbUGT72AY1 (Nicotiana benthamiana, UniProt A0A8K1ZRH3); assay: UDP-Glo glycosyltransferase assay, acceptor substrate kinetics; type: biochemical
T1 sequence (A0A8K1ZRH3 1-477): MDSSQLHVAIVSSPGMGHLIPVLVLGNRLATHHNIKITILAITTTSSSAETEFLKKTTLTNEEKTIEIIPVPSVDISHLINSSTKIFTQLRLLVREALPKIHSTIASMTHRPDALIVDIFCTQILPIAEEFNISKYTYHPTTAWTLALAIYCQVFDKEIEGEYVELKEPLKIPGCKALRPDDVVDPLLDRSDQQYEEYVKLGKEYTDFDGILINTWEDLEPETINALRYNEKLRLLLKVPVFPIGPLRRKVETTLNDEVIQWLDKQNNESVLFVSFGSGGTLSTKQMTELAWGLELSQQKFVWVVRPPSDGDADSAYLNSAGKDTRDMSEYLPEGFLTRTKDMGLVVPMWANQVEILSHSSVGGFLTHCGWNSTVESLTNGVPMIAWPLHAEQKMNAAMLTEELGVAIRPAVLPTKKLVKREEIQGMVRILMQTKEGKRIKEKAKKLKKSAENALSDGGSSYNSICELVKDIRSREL

NbUGT72AY1-R91A = biological target: T2, NbUGT72AY1-R91A (Nicotiana benthamiana, UniProt A0A8K1ZRH3, R91A); assay: UDP-Glo glycosyltransferase assay, kinetics of mutant; type: biochemical
T2 sequence (A0A8K1ZRH3 1-477 R91A): T1 sequence (A0A8K1ZRH3 1-477) with R91A

NbUGT72AY1-R91F = biological target: T3, NbUGT72AY1-R91F (Nicotiana benthamiana, UniProt A0A8K1ZRH3, R91F); assay: as above; type: biochemical
T3 sequence (A0A8K1ZRH3 1-477 R91F): T1 sequence (A0A8K1ZRH3 1-477) with R91F

NbUGT72AY1-R91M = biological target: T4, NbUGT72AY1-R91M (Nicotiana benthamiana, UniProt A0A8K1ZRH3, R91M); assay: as above; type: biochemical
T4 sequence (A0A8K1ZRH3 1-477 R91M): T1 sequence (A0A8K1ZRH3 1-477) with R91M

[1] = system: StUGT72AY2-chimera (Potato-Tobacco-Potato); assay: UDP-Glo glycosyltransferase assay, chimeric mutant; type: biochemical, Solanum tuberosum; conditions: Figure 5B and 5D
How it was run: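 N-terminal GST-fusion enzyme expressed in E. coli BL21(DE3) pLysS (1 mM IPTG, 18°C overnight) and glutathione-eluted. Reaction: 2 μg protein, 100 μM UDP-glucose, and varied acceptor substrate (in DMSO) in 50 mM Tris-HCl pH 7.0, 30°C for 20 min. Stopped with HCl, neutralized with Trizma base, then UDP-Glo luminescence after 30 min dark. Michaelis–Menten or Hill fits from at least three repeats.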

Alternaria alternata = conditions: in vitro and in vivo; ref Sun et al., 2014; cited from earlier work

Structure (SMILES): COc1cc2ccc(=O)oc2cc1O [scopoletin]
- Vi (NbUGT72AY1; Fig S14b series, wild type R91, substrate scopoletin): 4.4 ± 2.3 nmol/min/mg
- Vmax (NbUGT72AY1; Figure 5A series, wild type, substrate scopoletin): 264.3 nmol/min/mg
- Ki (NbUGT72AY1; Ki, Fig S14b series, wild type R91, substrate scopoletin): 10.7 ± 2.2 µM
- Ki (NbUGT72AY1; substrate inhibition (Ki), as stated in the abstract): 4 µM
- Ki (NbUGT72AY1-R91A): 3.3 ± 0.7 µM
- Ki (NbUGT72AY1-R91F): 0.9 ± 0.3 µM
- Ki (NbUGT72AY1-R91M): 27.3 ± 4.2 µM
- Vi (NbUGT72AY1-R91M; Fig S14b, mutant R91M, substrate scopoletin): 13.1 ± 6.1 nmol/min/mg
- enzymatic activity of the chimeric mutant with the substrate [1]: inactive
- antifungal activity (Alternaria alternata): strong antifungal activity
